Results taken from ChEMBL document CHEMBL3112521, “Design, synthesis and biological evaluation of (E)-2-(2-arylhydrazinyl)quinoxalines, a promising and potent new class of anticancer agents” (Bioorg Med Chem Lett, 2014).

Columns and labels:
[1] = test system: HCT-116; assay: Cytotoxicity against human HCT116 cells assessed as growth inhibition at 5 ug/ml by MTT assay; type: functional; details: read-out: GI
Outline: (§1)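 Single-concentration MTT screen at 5 µg/mL across SF-295 (glioblastoma), OVCAR-8 (ovary) and HCT-116 (colon) cells. Read-out is percent growth inhibition, reported with sd.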

[2] = test system: SF-295; assay: Cytotoxicity against human SF295 cells assessed as growth inhibition at 5 ug/ml by MTT assay; type: functional; details: read-out: GI; outline: as §1
[3] = test system: OVCAR-8; assay: Cytotoxicity against human OVCAR8 cells assessed as growth inhibition at 5 ug/ml by MTT assay; type: functional; details: read-out: GI; outline: as §1
[4] = test system: HL-60; assay: Cytotoxicity against human HL60 cells assessed as growth inhibition by MTT assay; type: functional, cell-based
Outline: (§2)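 Dose-response on HCT-116, OVCAR-8, HL-60 (leukemia) and SF-295 cells, with doxorubicin as positive control. IC50 is taken as the concentration inducing 50% inhibition of cell growth. Data come from three independent experiments, each run in triplicate.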

[5] = test system: SF-295; assay: Cytotoxicity against human SF295 cells assessed as growth inhibition by MTT assay; type: functional, cell-based; outline: as §2
[6] = test system: HCT-116; assay: Cytotoxicity against human HCT116 cells assessed as growth inhibition by MTT assay; type: functional, cell-based; outline: as §2
[7] = test system: OVCAR-8; assay: Cytotoxicity against human OVCAR8 cells assessed as growth inhibition by MTT assay; type: functional, cell-based; outline: as §2

SMILES | inhibition of growth at 5 µg/mL [1] | inhibition of growth at 5 µg/mL [2] | inhibition of growth at 5 µg/mL [3] | IC50 [4] | IC50 [5] | IC50 [6] | IC50 [7]
COc1ccc(/C=N/Nc2cnc3ccccc3n2)cc1OC | 22.3% | 16.5% | 17.6% | – | – | – | –
Oc1ccc(/C=N/Nc2cnc3ccccc3n2)cc1O | 69.4% | 47.6% | 46.3% | – | – | – | –
COc1ccc(/C=N/Nc2cnc3ccccc3n2)c(O)c1 | 83.1% | 66.4% | 80.9% | 4.19 µM | 15.7 µM | 14.2 µM | 7.55 µM
CCOc1cccc(/C=N/Nc2cnc3ccccc3n2)c1 | 1.29% | 7.19% | 41.2% | – | – | – | –
COc1cccc(OC)c1/C=N/Nc1cnc2ccccc2n1 | 19.4% | 44.7% | 25.1% | – | – | – | –
Oc1cccc(/C=N/Nc2cnc3ccccc3n2)c1O | 84% | 81.2% | 97.9% | 0.316 µM | 1.26 µM | 1.76 µM | 1.06 µM
COc1cccc(/C=N/Nc2cnc3ccccc3n2)c1 | 14.5% | 35.8% | 41.6% | – | – | – | –
Oc1cc(/C=N/Nc2cnc3ccccc3n2)cc(O)c1O | 14.9% | 37.8% | 12.8% | – | – | – | –
COc1ccc(OC)c(/C=N/Nc2cnc3ccccc3n2)c1 | 0% | 44.6% | 18.5% | – | – | – | –
N#Cc1cccc(/C=N/Nc2cnc3ccccc3n2)c1 | 30.7% | 44.5% | 11.5% | – | – | – | –
Oc1ccc(/C=N/Nc2cnc3ccccc3n2)c(O)c1 | 85.1% | 85.3% | 84.2% | – | – | – | –
COc1ccccc1/C=N/Nc1cnc2ccccc2n1 | 4.45% | 21.8% | 21% | – | – | – | –
Clc1ccccc1/C=N/Nc1cnc2ccccc2n1 | 12.1% | 31.9% | 9.09% | – | – | – | –
Oc1cccc(/C=N/Nc2cnc3ccccc3n2)c1 | 29.6% | 27.5% | 51.5% | – | – | – | –
Clc1cccc(/C=N/Nc2cnc3ccccc3n2)c1Cl | 97.5% | 84.3% | 100% | 10.8 µM | 6.21 µM | 7.01 µM | 6.19 µM
Cc1ccc(/C=N/Nc2cnc3ccccc3n2)c(O)c1 | 17.4% | 59.9% | 31.5% | – | – | – | –
COc1cccc(/C=N/Nc2cnc3ccccc3n2)c1OC | 0% | 22.2% | 0% | – | – | – | –
COc1ccc(/C=N/Nc2cnc3ccccc3n2)cc1 | -43.6% | 0.52% | 14.4% | – | – | – | –
CCOc1ccc(/C=N/Nc2cnc3ccccc3n2)cc1 | 17.6% | 12.3% | 50.3% | – | – | – | –
Clc1ccc(/C=N/Nc2cnc3ccccc3n2)c(Cl)c1 | 16.5% | 28.5% | 4.9% | – | – | – | –
COc1ccc(/C=N/Nc2cnc3ccccc3n2)c(Cl)c1O | 24.5% | 32.4% | 13.8% | – | – | – | –
O=[N+]([O-])c1ccc(O)c(/C=N/Nc2cnc3ccccc3n2)c1 | 92.1% | 78.5% | 95.6% | 1.75 µM | 2.11 µM | 4.32 µM | 2.84 µM
C(=N\Nc1cnc2ccccc2n1)/c1ccccc1 | 18.4% | 3.37% | 34.5% | – | – | – | –
Brc1ccccc1/C=N/Nc1cnc2ccccc2n1 | 23.6% | 35.2% | 18% | – | – | – | –

SMILES | inhibition of growth at 5 µg/mL [1] | inhibition of growth at 5 µg/mL [2] | inhibition of growth at 5 µg/mL [3] | IC50 [4] | IC50 [5] | IC50 [6] | IC50 [7]
Clc1cccc(/C=N/Nc2cnc3ccccc3n2)c1 | 0% | 33.2% | 0% | – | – | – | –
Cc1cccc(/C=N/Nc2cnc3ccccc3n2)c1 | 33.4% | 39.8% | 39.9% | – | – | – | –
Clc1ccc(/C=N/Nc2cnc3ccccc3n2)cc1Cl | 0.5% | 37.8% | 0% | – | – | – | –
Oc1ccccc1/C=N/Nc1cnc2ccccc2n1 | 77% | 61.5% | 95.4% | 0.819 µM | 2.31 µM | 4.94 µM | 3.47 µM
O=[N+]([O-])c1ccc(/C=N/Nc2cnc3ccccc3n2)cc1 | 18.6% | 27% | 40.6% | – | – | – | –
N#Cc1ccc(/C=N/Nc2cnc3ccccc3n2)cc1 | 31.6% | 16% | 50.9% | – | – | – | –
COc1ccc(/C=N/Nc2cnc3ccccc3n2)c(OC)c1 | 12.8% | 46.9% | 7.19% | – | – | – | –
COc1cc(/C=N/Nc2cnc3ccccc3n2)cc(OC)c1OC | 20.7% | 60.1% | 38.8% | – | – | – | –
O=[N+]([O-])c1cccc(/C=N/Nc2cnc3ccccc3n2)c1 | 21% | 23.4% | 16.9% | – | – | – | –
Clc1ccc(/C=N/Nc2cnc3ccccc3n2)cc1 | 10.2% | 44.5% | 41.7% | – | – | – | –
Clc1cccc(Cl)c1/C=N/Nc1cnc2ccccc2n1 | 71.2% | 52% | 53.5% | – | – | – | –
O=[N+]([O-])c1cc(/C=N/Nc2cnc3ccccc3n2)ccc1Cl | 20.6% | 36.8% | 9% | – | – | – | –
Fc1ccccc1/C=N/Nc1cnc2ccccc2n1 | 7.01% | 12.8% | 0% | – | – | – | –
Cc1ccccc1/C=N/Nc1cnc2ccccc2n1 | 28.7% | 46.4% | 17.8% | – | – | – | –
COc1cccc2c1C(=O)c1c(O)c3c(c(O)c1C2=O)C[C@@](O)(C(=O)CO)C[C@@H]3O[C@H]1C[C@H](N)[C@H](O)[C@H](C)O1 [DOXORUBICIN] | – | – | – | – | – | 0.23 µM | 0.488 µM
Oc1ccc(/C=N/Nc2cnc3ccccc3n2)cc1Cl | 16.2% | 46.6% | 28.8% | – | – | – | –
Oc1ccc(/C=N/Nc2cnc3ccccc3n2)cc1 | 20.2% | 39.4% | 67.3% | – | – | – | –
Cc1ccc(/C=N/Nc2cnc3ccccc3n2)cc1 | 19.6% | 18.1% | 29% | – | – | – | –
Brc1cccc(/C=N/Nc2cnc3ccccc3n2)c1 | 0% | 14.2% | 0% | – | – | – | –
Fc1cccc(/C=N/Nc2cnc3ccccc3n2)c1 | 10.8% | 8.36% | 5.59% | – | – | – | –
Brc1ccc(/C=N/Nc2cnc3ccccc3n2)cc1 | 23.2% | 33.5% | 18.2% | – | – | – | –
O=[N+]([O-])c1ccccc1/C=N/Nc1cnc2ccccc2n1 | 23% | 21.9% | 21.8% | – | – | – | –
Cc1ccc(O)c(/C=N/Nc2cnc3ccccc3n2)c1 | 13.7% | 38.4% | 25.4% | – | – | – | –
Oc1ccc(O)c(/C=N/Nc2cnc3ccccc3n2)c1 | 89.2% | 50.7% | 60.5% | – | – | – | –
